# Compound activity as filed in PubChem.
# TRPML3 ag – activates the human TRPML3 channel | Q8TDD5 | HEK293 TRPML3-YFP, Fluo-8 calcium fluorescence; 100% = the carbachol control signal | activation, % at 3 µM | hit rate 0.29% among 220,000;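 active = activation above its plate's cutoff, the mean activation of the plate's test wells plus 3 SD, cut at about 12% in these data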;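 also: 0% = DMSO only wells and 100% = carbachol wells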
# Target sequence (Q8TDD5 whole entry, looked up): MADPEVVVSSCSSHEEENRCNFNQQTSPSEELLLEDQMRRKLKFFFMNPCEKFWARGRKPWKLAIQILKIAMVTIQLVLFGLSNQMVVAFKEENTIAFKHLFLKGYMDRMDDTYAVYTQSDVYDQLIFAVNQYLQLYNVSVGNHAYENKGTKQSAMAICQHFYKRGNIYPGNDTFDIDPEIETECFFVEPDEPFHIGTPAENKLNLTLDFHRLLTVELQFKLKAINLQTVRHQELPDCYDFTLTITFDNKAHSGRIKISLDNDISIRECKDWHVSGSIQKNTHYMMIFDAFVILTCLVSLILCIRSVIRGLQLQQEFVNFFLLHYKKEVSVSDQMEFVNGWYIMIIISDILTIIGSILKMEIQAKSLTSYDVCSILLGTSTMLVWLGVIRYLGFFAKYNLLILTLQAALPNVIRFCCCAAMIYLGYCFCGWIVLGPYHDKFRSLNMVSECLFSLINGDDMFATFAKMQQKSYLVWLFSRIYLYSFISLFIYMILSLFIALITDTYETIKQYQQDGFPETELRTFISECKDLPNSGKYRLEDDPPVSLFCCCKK
#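 Test system: HEK293 cells stably carrying human TRPML3-YFP; Doses: single dose, 3 µM final nominal compound, 0.3% DMSO final; Schedule: dye loading 1 h 37 °C then 30 min ambient, 125 s read; Technique: Fluo-8 calcium fluorescence; Benchmarks: high control carbachol 87 µM, low control DMSO.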
# zfTRPN1 agonist – agonists of zebrafish TRPN1 channel. HEK293 zebrafish TRPN1-YFP, Fluo-8 calcium fluorescence; 100% = response to 87 µM carbachol. activation, % at 3 µM. hit rate 0.18% among 220,000. AID 1424;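 active = activation above its plate's cutoff, the mean activation of test wells on that plate plus 3 SD, cut at about 19% in these data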;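 also: 0% = DMSO alone and 100% = 87 µM carbachol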
#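 Material – zebrafish TRPN1-YFP in HEK293 cells · Doses – 3 µM single point · Schedule – dye 1 h 37 °C plus 30 min RT · Signal – Fluo-8 calcium fluorescence, excitation 470-495 nm, emission 515-575 nm · Read-out – % activation versus carbachol response · Control set – carbachol high, DMSO low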
# OXTR potentiator – human OXTR potentiation | CHO-OTR cells, Fluo-8 calcium fluorescence, potentiator mode; 0% = oxytocin EC15, 100% = EC100 | activation, % at 3 µM | hit rate 0.061% among 320,000 | AID 2445;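 active = activation above that plate's cutoff, the mean activation of tested compounds plus 3 SD, cut at about 6.6% in these data, passing the limit was not always enough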;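 also: 100% uses oxytocin at 75 nM as the full agonist control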
#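 Assay system: CHO cell line stably expressing human OTR. Reagent: EC15 oxytocin agonist. Dosing: single dose, 3.0 µM nominal final compound concentration. Timing: compound 6 min at room temperature before oxytocin, 100 s read. Signal: kinetic Fluo-8 calcium fluorescence. Controls: oxytocin EC15 low and EC100 high.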
# OXTR agonist – human OXTR agonism; activation, % at 3 µM; hit rate 0.32% among 320,000; CHO-OTR cells, Fluo-8 calcium fluorescence; normalized: DMSO 0%, oxytocin 100%; AID 2435;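 active = activation above the mean of all tested compounds plus 3 SD, cutoff set per screening run, cut at about 20% in these data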;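 also: peak over basal fluorescence ratio from a 100 s FLIPR kinetic read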
# V1aR counter – counter-screen for oxytocin receptor agonists: human V1a receptor agonists; P37288; CHO-V1R cells, Fluo-8 calcium fluorescence, agonist mode; 0% DMSO, 100% 3 nM vasopressin; activation, % at 3 µM; hit rate 0.25% among 320,000; AID 2797;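 active = activation above the mean activation of all tested compounds plus 3 SD, per screening run, cut at about 20% in these data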;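 also: signal is peak over basal fluorescence ratio across a 100 second FLIPR read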
# Starred values were filed as active, the others as inactive; / = no result given. Hits are enriched below; roughly 0.55% of the tested compounds scored in any of these assays.
SMILES,TRPML3 ag,zfTRPN1 agonist,OXTR potentiator,OXTR agonist,V1aR counter
Brc1ccsc1/C=N/Nc1ccccc1,/,/,-4,-1,0
COc1ccc(OC)c2sc(N(CCCN(C)C)C(=O)CCS(=O)(=O)c3ccccc3)nc12,/,/,-1,6,1
Cc1cc(/C=C2\C(=N)N3N=C(C(C)C)SC3=NC2=O)c(C)n1Cc1ccccc1,3,10,-22,48*,44*
O=C(COc1ccc(Cl)cc1)Nc1ncc([N+](=O)[O-])s1,20*,30*,/,/,/
O=C(NNC(=S)NC(=O)C12CC3CC(CC(C3)C1)C2)c1ccncc1,54*,85*,-14,61*,71*
Cc1ccc(N=Cc2sc(O)c3ccccc23)cc1,8,13,-14,29*,37*
Cc1onc(-c2ccccc2)c1C(=O)NNC(=S)NC(=O)c1ccc(Cl)cc1Cl,2,7,-12,102*,102*
COC(=O)c1cccc(NC(=O)Nc2ccc(Cl)cc2)c1,7,21*,-20,14,14
COc1ccc(NC(=O)COC(=O)C2CCN(S(=O)(=O)c3ccccc3)CC2)cc1Cl,/,/,-9,4,4
CCC1=NN2C(=N)/C(=C/c3cc(C)n(Cc4ccccc4)c3C)C(=O)N=C2S1,0,0,-22,53*,69*
Cc1cccc(CSC(Nc2ccc(F)cc2)=C(C#N)C#N)c1,19*,26*,-7,18,10
COc1cccc(-n2cnc3scc(-c4cccs4)c3c2=O)c1,-1,-2,-8,-2,-1
O=C(Cc1ccc(Cl)cc1)Nc1ncc([N+](=O)[O-])s1,10,22*,/,/,/
Cc1cccc(C(=O)NC(=S)NNC(=O)c2ccccc2Cl)c1,13*,34*,-21,71*,49*
O=C(CCNS(=O)(=O)c1ccc(OC(F)(F)F)cc1)N1CCN(S(=O)(=O)c2cccc(F)c2)CC1,/,/,-7,3,3
CCOC(=O)/C(=C\C=C1/Sc2ccccc2N1CC)C(C)=O,20*,30*,-12,60*,40*
O=C(NCCN1CCCC1=O)C1CCC(=O)N(CCc2cccc(F)c2)C1 (stereo not given),/,/,-6,0,0
COc1ccccc1OCCNC(=O)C1CCN(C(C)=O)CC1,/,/,-3,0,0
CCC(C)(C)NC(=O)CN(CC1CCCO1)C(=O)CNS(=O)(=O)c1ccccc1 (stereo not given),/,/,4,0,1
O=c1c(O)c(-c2cccs2)oc2ccccc12,16*,26*,-9,35*,59*
CCC1(c2ccc(F)cc2)NC(=O)N(CC(=O)Nc2cccnc2Cl)C1=O (stereo not given),/,/,-18,23*,30*
COc1cc(/C=C2\SC(=S)N(NS(=O)(=O)c3ccccc3)C2=O)ccc1O,17*,25*,-8,24*,41*
Cc1cc(C)n2nc(C(=O)OCC(=O)NCc3ccc(F)cc3)nc2n1,/,/,-7,-1,-1
CS(=O)(=O)c1ccc(NS(=O)(=O)c2ccc(Cl)c(C(=O)NCc3ccco3)c2)cc1,/,/,-6,0,0
CCN(CC(=O)Nc1c(F)cccc1F)C(=O)c1cccnc1Sc1ccccc1,/,/,0,0,0
SMILES,TRPML3 ag,zfTRPN1 agonist,OXTR potentiator,OXTR agonist,V1aR counter
Cc1cc(/C=C2\C(=N)N3N=C(c4ccco4)SC3=NC2=O)c(C)n1Cc1ccccc1,0,6,-17,36*,54*
CCN1/C(=C/c2ccc3cc(C)ccc3[n+]2CC)Sc2ccccc21,30*,83*,-18,30*,32*
COC(=O)N1c2ccccc2C=Cc2ccccc21,/,/,-4,-3,-1
O=C(NCC(=O)N1CC=C(c2ccccc2)CC1)c1ccccc1Br,/,/,-11,1,2
CC(C)c1ccc(NC(=O)COC(=O)c2nn(C)c(=O)c3ccccc23)cc1,/,/,-11,0,2
C/C(=C/c1ccccc1)C(=O)N1CCN(c2ccc(F)cc2)CC1,/,/,-1,-2,0
